According to ChEMBL document CHEMBL3351814, “Discovery of selective hexapeptide agonists to human neuromedin U receptors types 1 and 2” (J Med Chem, 2014):
One block for each compound: values may come before it. Active and inactive are the calls of the source. The rule behind the calls is not given here. Where a SMILES comes first, the peptide text is derived from it. [ ]: non-standard residue; d: D form. The star is where a group is joined. Propanoyl(3-(3-pyridyl)) = O=C(CCc1cccnc1)*; 2Nal = N[C@@H](Cc1ccc2ccccc2c1)C(=O)O; Propanoyl(3-cHex) = O=C(CCC1CCCCC1)*; Hydrocinnamoyl = O=C(CCc1ccccc1)*; hArg = N=C(N)NCCCC[C@H](N)C(=O)O; hPhe = N[C@@H](CCc1ccccc1)C(=O)O; Phg = N[C@H](C(=O)O)c1ccccc1; Pip = O=C(O)[C@@H]1CCCCN1; Dab = NCC[C@H](N)C(=O)O; Dap = NC[C@H](N)C(=O)O

Key:
[1] = target: T1, Neuromedin-U receptor 1 (Mus musculus, UniProt O55040); experiment: Agonist activity at mouse NMUR1 expressed in HEK293 cells by calcium mobilization assay; assay type: functional, cell-based
T1 sequence (O55040 whole entry): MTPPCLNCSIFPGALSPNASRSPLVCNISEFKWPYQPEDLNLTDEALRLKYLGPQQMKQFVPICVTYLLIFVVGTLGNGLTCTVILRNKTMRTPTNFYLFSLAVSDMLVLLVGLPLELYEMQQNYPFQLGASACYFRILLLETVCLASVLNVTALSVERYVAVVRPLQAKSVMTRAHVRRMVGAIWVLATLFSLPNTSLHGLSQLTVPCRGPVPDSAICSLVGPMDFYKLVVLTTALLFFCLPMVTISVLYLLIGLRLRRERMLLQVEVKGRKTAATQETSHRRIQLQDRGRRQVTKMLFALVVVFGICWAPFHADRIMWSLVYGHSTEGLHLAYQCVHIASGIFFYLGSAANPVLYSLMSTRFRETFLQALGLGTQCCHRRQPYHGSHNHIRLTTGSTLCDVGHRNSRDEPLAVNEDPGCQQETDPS

[2] = target: Neuromedin-U receptor 2 (Mus musculus, UniProt Q8BZ39); experiment: Agonist activity at mouse NMUR2 expressed in HEK293 cells by calcium mobilization assay; assay type: functional, cell-based
Neuromedin-U receptor 2 (Mus musculus, UniProt Q8BZ39), sequence (Q8BZ39 whole entry): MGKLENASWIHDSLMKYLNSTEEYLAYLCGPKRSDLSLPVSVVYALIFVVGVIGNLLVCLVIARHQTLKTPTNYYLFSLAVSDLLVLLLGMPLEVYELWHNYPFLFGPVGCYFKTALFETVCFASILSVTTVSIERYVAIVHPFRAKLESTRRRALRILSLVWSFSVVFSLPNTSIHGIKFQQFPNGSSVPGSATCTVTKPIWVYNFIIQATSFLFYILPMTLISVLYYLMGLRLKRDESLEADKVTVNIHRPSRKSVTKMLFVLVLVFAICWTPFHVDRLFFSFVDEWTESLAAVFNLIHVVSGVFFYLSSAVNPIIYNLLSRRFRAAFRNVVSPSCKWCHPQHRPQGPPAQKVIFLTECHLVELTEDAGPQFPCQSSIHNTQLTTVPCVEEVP

[3] = organism: Homo sapiens; experiment: Selectivity ratio of PC50 for human NMUR2 to PC50 for human NMUR1
Method in brief: (§1)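 Ratio of PC50 values from the CHO stable-line calcium assays. NMUR1 selectivity is PC50(NMUR2)/PC50(NMUR1); NMUR2 selectivity is PC50(NMUR1)/PC50(NMUR2).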

[4] = target: T2, Neuromedin-U receptor 2 (Homo sapiens, UniProt Q9GZQ4); experiment: Agonist activity at human NMUR2 expressed in CHO cells at 10^-12 to 10^-6 M by calcium mobilization assay relative to NMU; assay type: functional, cell-based
T2 sequence (Q9GZQ4 whole entry): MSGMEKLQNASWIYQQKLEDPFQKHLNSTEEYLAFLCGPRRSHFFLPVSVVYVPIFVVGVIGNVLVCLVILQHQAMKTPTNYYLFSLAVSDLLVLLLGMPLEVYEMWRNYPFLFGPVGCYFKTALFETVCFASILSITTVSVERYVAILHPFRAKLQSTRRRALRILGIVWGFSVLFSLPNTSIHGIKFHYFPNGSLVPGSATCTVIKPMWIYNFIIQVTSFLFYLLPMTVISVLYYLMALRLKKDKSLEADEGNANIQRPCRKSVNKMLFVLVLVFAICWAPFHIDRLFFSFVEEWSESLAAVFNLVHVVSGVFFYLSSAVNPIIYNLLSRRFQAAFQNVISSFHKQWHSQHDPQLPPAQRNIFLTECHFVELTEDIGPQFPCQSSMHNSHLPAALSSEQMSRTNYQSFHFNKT
Method in brief: (§2)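 CHO cells stably expressing human NMUR1 (CHO/NMUR1-9) or NMUR2 (CHO/NMUR2-8), selected with G418, seeded 2.0 × 10^4 cells/well. Cells loaded 40 min with 4 μM Fluo-4-AM in HBSS/10 mM HEPES/2.5 mM probenecid pH 7.4. Peptides from 20 mM DMSO stocks applied at 10−12 to 10−6 M final, triplicate, FLIPR read-out. PC50 is the concentration giving 50% of the response to hNMU at 1000 nM.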

[5] = target: T3, Neuromedin-U receptor 1 (Homo sapiens, UniProt Q9HB89); experiment: Partial agonist activity at human NMUR1 expressed in CHO cells by calcium mobilization assay; assay type: functional, cell-based
T3 sequence (Q9HB89 whole entry): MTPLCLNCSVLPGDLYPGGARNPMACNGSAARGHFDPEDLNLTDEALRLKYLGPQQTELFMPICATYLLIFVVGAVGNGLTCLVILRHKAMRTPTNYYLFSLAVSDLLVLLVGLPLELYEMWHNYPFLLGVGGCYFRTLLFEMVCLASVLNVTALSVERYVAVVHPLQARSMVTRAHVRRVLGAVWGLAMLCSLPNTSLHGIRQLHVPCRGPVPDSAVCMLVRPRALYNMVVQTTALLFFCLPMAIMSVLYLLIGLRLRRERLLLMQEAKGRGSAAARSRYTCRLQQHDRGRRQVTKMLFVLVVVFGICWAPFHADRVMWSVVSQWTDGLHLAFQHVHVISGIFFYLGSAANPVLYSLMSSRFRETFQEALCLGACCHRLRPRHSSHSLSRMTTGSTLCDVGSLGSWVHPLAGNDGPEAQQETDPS
Method in brief: (§3)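 Calcium mobilization in CHO cells stably expressing human NMUR1 or NMUR2, Fluo-4-AM loaded, read on a fluorometric imaging plate reader. Peptides tested at 10−12 to 10−6 M final in triplicate. EC50 derived from the curves. Intrinsic activity is the maximal response as % of the endogenous agonist hNMU.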

[6] = target: T2, Neuromedin-U receptor 2; experiment: Agonist activity at human NMUR2 expressed in CHO cells assessed as concentration required to induce 50% response by calcium mobilization assay relative to NMU; assay type: functional, cell-based; method in brief: as §2
[7] = target: T4, Neuromedin-U receptor 1 (Homo sapiens) (UniProt Q9HB89); experiment: Agonist activity at human NMUR1 expressed in CHO cells assessed as concentration required to induce 50% response by calcium mobilization assay relative to NMU; assay type: functional, cell-based; method in brief: as §2
T4 sequence (whole entry): T3 sequence (Q9HB89 whole entry)

[8] = target: T4, Neuromedin-U receptor 1 (Homo sapiens); experiment: Agonist activity at human NMUR1 expressed in CHO cells at 10^-12 to 10^-6 M by calcium mobilization assay relative to NMU; assay type: functional, cell-based; method in brief: as §2
[9] = target: T2, Neuromedin-U receptor 2; experiment: Partial agonist activity at human NMUR2 expressed in CHO cells by calcium mobilization assay; assay type: functional, cell-based; method in brief: as §3
[10] = target: T4, Neuromedin-U receptor 1 (Homo sapiens); experiment: Agonist activity at human NMUR1 expressed in HEK293 cells at 1 to 100 nM by calcium mobilization assay relative to NMU; assay type: functional, cell-based
Method in brief: (§4)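 HEK293 cells transiently transfected with human NMUR1 or NMUR2 plasmid (FuGENE6), reseeded 18 h post-transfection at 4.0 × 10^4 cells/well on poly-D-lysine. After 18 h, loaded 40 min with 4 μM Fluo-4-AM in HBSS/HEPES/probenecid buffer pH 7.4 with 1% FCS, then washed. Peptides in buffer with 0.05% BSA and 0.001% Triton X-100. Maximal FLIPR signal expressed as % of hNMU at 1000 nM.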

[11] = target: T2, Neuromedin-U receptor 2; experiment: Agonist activity at human NMUR2 expressed in HEK293 cells at 1 to 100 nM by calcium mobilization assay relative to NMU; assay type: functional, cell-based; method in brief: as §4
[12] = organism: Homo sapiens; experiment: Selectivity ratio of PC50 for human NMUR1 to PC50 for human NMUR2; method in brief: as §1
[13] = target: T4, Neuromedin-U receptor 1 (Homo sapiens); experiment: Agonist activity at human NMUR1 expressed in HEK293 cells at 1 nM by calcium mobilization assay relative to NMU; assay type: functional, cell-based; method in brief: as §4
[14] = target: T4, Neuromedin-U receptor 1 (Homo sapiens); experiment: Agonist activity at human NMUR1 expressed in HEK293 cells at 10 nM by calcium mobilization assay relative to NMU; assay type: functional, cell-based; method in brief: as §4
[15] = target: T2, Neuromedin-U receptor 2; experiment: Agonist activity at human NMUR2 expressed in HEK293 cells at 1 nM by calcium mobilization assay relative to NMU; assay type: functional, cell-based; method in brief: as §4
[16] = target: T2, Neuromedin-U receptor 2; experiment: Agonist activity at human NMUR2 expressed in HEK293 cells at 10 nM by calcium mobilization assay relative to NMU; assay type: functional, cell-based; method in brief: as §4
[17] = target: T2, Neuromedin-U receptor 2; experiment: Agonist activity at human NMUR2 expressed in CHO cells by calcium mobilization assay; assay type: functional, cell-based; method in brief: as §3
[18] = target: T3, Neuromedin-U receptor 1; experiment: Agonist activity at human NMUR1 expressed in CHO cells by calcium mobilization assay; assay type: functional, cell-based

EC50 [1]: 9.5 nM
EC50 [2]: 3 nM
Compound: CC(C)C[C@H](NC(=O)[C@H](Cc1ccccc1)NC(=O)[C@@H](N)Cc1ccc(O)cc1)C(=O)N[C@@H](Cc1ccccc1)C(=O)N[C@@H](CCCNC(=N)N)C(=O)N1CCC[C@H]1C(=O)N[C@@H](CCCNC(=N)N)C(=O)N[C@@H](CC(N)=O)C(N)=O

Selectivity ratio [3]: 0.9
Intrinsic activity [4]: 82%
EC50 [5]: 9 nM
Activity [6]: 18 nM
Activity [7]: 20 nM
Intrinsic activity [8]: 71%
EC50 [9]: 8.4 nM
Activity [10]: Active
Activity [11]: Active
Selectivity ratio [12]: 1.1
Compound: CC(C)C[C@H](NC(=O)CCc1ccccc1)C(=O)N[C@@H](Cc1ccccc1)C(=O)N[C@@H](CCCNC(=N)N)C(=O)N1CCC[C@H]1C(=O)N[C@@H](CCCNC(=N)N)C(=O)N[C@@H](CC(N)=O)C(N)=O (Hydrocinnamoyl-LFRPRN-NH2)

Activity [10]: inactive
Activity [11]: inactive
Compound: CC(C)C[C@H](NC(=O)CCc1ccccc1)C(=O)N[C@@H](Cc1ccccc1)C(=O)N[C@@H](CCCNC(=N)N)C(=O)N1CCC[C@H]1C(=O)N[C@@H](CCCNC(=N)N)C(=O)N[C@@H](CCC(N)=O)C(N)=O (Hydrocinnamoyl-LFRPRQ-NH2)

Activity [10]: inactive
Activity [11]: inactive
Compound: CC(C)C[C@H](NC(=O)CCc1ccccc1)C(=O)N[C@@H](Cc1ccccc1)C(=O)N[C@@H](CCCNC(=N)N)C(=O)N1CCC[C@H]1C(=O)N[C@@H](CCCNC(=N)N)C(=O)N[C@@H](CCN)C(N)=O (Hydrocinnamoyl-LFRPR[Dab]-NH2)

Activity [10]: Active
Activity [11]: Active
Compound: CC(C)C[C@H](NC(=O)CCc1ccccc1)C(=O)N[C@@H](Cc1ccccc1)C(=O)N[C@@H](CCCNC(=N)N)C(=O)N1CCCC[C@H]1C(=O)N[C@@H](CCCNC(=N)N)C(=O)N[C@@H](CC(N)=O)C(N)=O (Hydrocinnamoyl-LFR[Pip]RN-NH2)

Activity [10]: Active
Activity [11]: Active
Compound: CC(C)C[C@H](NC(=O)CCc1ccccc1)C(=O)N[C@@H](Cc1ccccc1)C(=O)N[C@@H](CCCCNC(=N)N)C(=O)N1CCC[C@H]1C(=O)N[C@@H](CCCNC(=N)N)C(=O)N[C@@H](CC(N)=O)C(N)=O (Hydrocinnamoyl-LF[hArg]PRN-NH2)

Activity [10]: inactive
Activity [11]: inactive
Compound: CC(C)C[C@H](NC(=O)CCc1ccccc1)C(=O)N[C@@H](Cc1ccc(O)cc1)C(=O)N[C@@H](CCCNC(=N)N)C(=O)N1CCC[C@H]1C(=O)N[C@@H](CCCNC(=N)N)C(=O)N[C@@H](CC(N)=O)C(N)=O (Hydrocinnamoyl-LYRPRN-NH2)

Activity [10]: inactive
Activity [11]: inactive
Compound: CC(C)C[C@H](NC(=O)CCc1ccccc1)C(=O)N[C@H](C(=O)N[C@@H](CCCNC(=N)N)C(=O)N1CCC[C@H]1C(=O)N[C@@H](CCCNC(=N)N)C(=O)N[C@@H](CC(N)=O)C(N)=O)c1ccccc1 (Hydrocinnamoyl-L[Phg]RPRN-NH2)

Activity [10]: inactive
Activity [11]: inactive
Compound: CC(C)C[C@H](NC(=O)CCc1ccccc1)C(=O)N[C@@H](CCc1ccccc1)C(=O)N[C@@H](CCCNC(=N)N)C(=O)N1CCC[C@H]1C(=O)N[C@@H](CCCNC(=N)N)C(=O)N[C@@H](CC(N)=O)C(N)=O (Hydrocinnamoyl-L[hPhe]RPRN-NH2)

Selectivity ratio [3]: 49
EC50 [5]: 2.2 nM
Activity [6]: 249 nM
Activity [13]: 63%
Activity [7]: 5.1 nM
Intrinsic activity [8]: 79%
Activity [14]: 84%
Activity [10]: Active
Selectivity ratio [12]: 0.02
Compound: N=C(N)NCCC[C@H](NC(=O)[C@@H]1CCCN1C(=O)[C@H](CCCNC(=N)N)NC(=O)[C@H](Cc1ccccc1)NC(=O)[C@H](Cc1ccc2ccccc2c1)NC(=O)CCc1cccnc1)C(=O)N[C@@H](CC(N)=O)C(N)=O ({Propanoyl(3-(3-pyridyl))}-[2Nal]FRPRN-NH2)

Selectivity ratio [3]: < 0.0066
Activity [15]: 70%
Intrinsic activity [4]: 98%
Activity [16]: 88%
Activity [6]: 6.6 nM
EC50 [17]: 6.4 nM
Activity [7]: > 1000 nM
Selectivity ratio [12]: > 152
Compound: CC(C)C[C@H](NC(=O)CCC1CCCCC1)C(=O)N[C@@H](CC(C)C)C(=O)N[C@@H](CN)C(=O)N1CCC[C@H]1C(=O)N[C@@H](CCCNC(=N)N)C(=O)N[C@@H](CC(N)=O)C(N)=O ({Propanoyl(3-cHex)}-LL[Dap]PRN-NH2)

Activity [10]: Active
Activity [11]: Active
Compound: H-FLFRPRN-NH2

Selectivity ratio [3]: 5.8
Activity [6]: 2.5 nM
EC50 [17]: 2.5 nM
Activity [7]: 0.43 nM
EC50 [18]: 0.43 nM
Selectivity ratio [12]: 0.17
Compound: H-FRVDEEFQSPFASQSRGYFLFRPRN-NH2

Compound: H-YFLFAPRN-NH2
EC50 [1]: 2410 nM
EC50 [2]: 156 nM
